Measured values published in ChEMBL document CHEMBL1938372, “Design and synthesis of conformationally constrained inhibitors of non-nucleoside reverse transcriptase” (J Med Chem, 2011).
Values after ≈ are worked out from the molar mass of the structure shown. Active and inactive are the calls of the source. No cut-off for these calls is given here.

Assays:
[1] = Volume of distribution in Sprague-Dawley rat at 10 mg/kg, po and 2 mg/kg, iv; format: ADME, organism-based; conditions: in vivo
Outline: (§1)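 PK in Sprague-Dawley rats (iv solution in DMSO via an indwelling jugular cannula, or oral suspension in aqueous methylcellulose/Methocel) and beagle dogs (iv and oral given crossover, same vehicles). Plasma levels by LC-MS. F from oral versus iv dose-normalized AUC. Average of at least two animals; rat values within 25% of the mean.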

[2] = tested on: Human immunodeficiency virus; test: Antiviral activity against multidrug-resistant Human immunodeficiency virus assessed as inhibition of viral replication; format: functional, organism-based
Outline: (§2)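 Phenosense cell culture assay against a panel of clinically derived RT mutant viruses in the presence of 10% FBS. IC50 is the compound concentration blocking 50% of viral replication. Each value is the average of two determinations.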

[3] = tested on: Human immunodeficiency virus; test: Antiviral activity against Human immunodeficiency virus harboring reverse transcriptase Y188L mutant assessed as inhibition of viral replication; format: functional, organism-based; outline: as §2
[4] = Bioavailability in Beagle dog at 2 mg/kg, po and 1 mg/kg, iv; format: ADME, organism-based, Canis lupus familiaris; conditions: in vivo; outline: as §1
[5] = biological target: Human immunodeficiency virus type 1 reverse transcriptase (Human immunodeficiency virus 1, UniProt Q72547, Y181C); test: Inhibition of Human immunodeficiency virus reverse transcriptase Y181C mutant by SPA assay
Outline: (§3)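 Recombinant HIV-1 RT polymerase scintillation proximity assay run with mutant enzyme, reported as Ki (nM). Values are geometric means of at least two determinations, each within 2-fold of the mean; SEM is given where there were ≥3 determinations.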

MT4 = test: Cytotoxicity against human MT4 cells up to 8.3 uM; format: cell-based
Outline: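 MT-4 cells in RPMI 1640 with 10% FBS or 50% NHS, run alongside the antiviral CIC95 assay; cytotoxicity checked up to the assay upper limit of 8.3 μM.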

[6] = tested on: Human immunodeficiency virus; test: Antiviral activity against Human immunodeficiency virus expressing wild type reverse transcriptase infected in human MT4 cells by p24 antigen assay in the presence of 10% FBS; format: functional; conditions: Human immunodeficiency virus 1, MT4; read-out: CIC95
Outline: (§4)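 MT-4 human T-lymphoid cells in RPMI 1640 with either 10% FBS or 50% NHS; CIC95 taken as the concentration inhibiting virus spread/replication by >95%. Geometric mean of at least two determinations, individual values within 2-fold; SEM given when ≥3 determinations.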

[7] = tested on: Human immunodeficiency virus; test: Antiviral activity against Human immunodeficiency virus harboring reverse transcriptase Y181C mutant assessed as inhibition of viral replication; format: functional, organism-based; outline: as §2
Rattus norvegicus = test: Dose normalised AUC in Sprague-Dawley rat at 10 mg/kg, po by LC-MS analysis; format: ADME, organism-based; parameters: dose 10 mg/kg, route oral; conditions: in vivo; outline: as §1
[8] = tested on: Human immunodeficiency virus; test: Antiviral activity against wild type Human immunodeficiency virus assessed as inhibition of viral replication; format: functional, organism-based
[9] = tested on: Human immunodeficiency virus; test: Antiviral activity against Human immunodeficiency virus harboring reverse transcriptase G190S mutant assessed as inhibition of viral replication; format: functional, organism-based; outline: as §2
[10] = tested on: Human immunodeficiency virus; test: Antiviral activity against Human immunodeficiency virus expressing reverse transcriptase K103N mutant infected in human MT4 cells by p24 antigen assay in the presence of 10% FBS; format: functional; conditions: Human immunodeficiency virus 1, MT4; read-out: CIC95
Outline: (§5)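 Antiviral spread assay in MT-4 human T-lymphoid cells kept in RPMI 1640 with 10% FBS. Value is the CIC95, the concentration inhibiting virus replication by >95%. Reported as the geometric mean of at least two determinations, all within 2-fold of the mean. Cytotoxicity was checked up to the assay upper limit of 8.3 μM.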

[11] = tested on: Human immunodeficiency virus; test: Antiviral activity against Human immunodeficiency virus harboring reverse transcriptase L100l/K103N/P225P/H triple mutant assessed as inhibition of viral replication; format: functional, organism-based; outline: as §2
[12] = biological target: Human immunodeficiency virus type 1 reverse transcriptase (Human immunodeficiency virus 1, UniProt Q72547, K103N); test: Inhibition of Human immunodeficiency virus reverse transcriptase K103N mutant by SPA assay; outline: as §3
[13] = Inhibition of Human immunodeficiency virus reverse transcriptase by SPA assay
[14] = Plasma clearance in Sprague-Dawley rat at 10 mg/kg, po and 2 mg/kg, iv; format: ADME, organism-based; outline: as §1
[15] = Half life in Beagle dog at 2 mg/kg, po and 1 mg/kg, iv; format: ADME, organism-based, Canis lupus familiaris; conditions: in vivo; outline: as §1
[16] = tested on: Human immunodeficiency virus; test: Antiviral activity against Human immunodeficiency virus expressing wild type reverse transcriptase infected in human MT4 cells by p24 antigen assay in the presence of 50% normal human serum; format: functional; conditions: Human immunodeficiency virus 1, MT4; read-out: CIC95; outline: as §4
[17] = tested on: Human immunodeficiency virus; test: Antiviral activity against Human immunodeficiency virus harboring reverse transcriptase K103N mutant assessed as inhibition of viral replication; format: functional, organism-based; outline: as §2
[18] = tested on: Human immunodeficiency virus; test: Antiviral activity against Human immunodeficiency virus expressing reverse transcriptase Y181C mutant infected in human MT4 cells by p24 antigen assay in the presence of 10% FBS; format: functional; conditions: Human immunodeficiency virus 1, MT4; read-out: CIC95; outline: as §5
[19] = Solubility of the compound in water at pH 2; format: physicochemical
Outline: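 Water solubility of the solid compound measured at pH 2 and at pH 7.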

[20] = tested on: Human immunodeficiency virus; test: Antiviral activity against Human immunodeficiency virus harboring reverse transcriptase V106A/G190A/F227L triple mutant assessed as inhibition of viral replication; format: functional, organism-based; outline: as §2
[21] = tested on: Human immunodeficiency virus; test: Antiviral activity against Human immunodeficiency virus harboring reverse transcriptase K103N/P225H double mutant assessed as inhibition of viral replication; format: functional, organism-based; outline: as §2
[22] = tested on: Human immunodeficiency virus; test: Antiviral activity against Human immunodeficiency virus harboring reverse transcriptase G190A mutant assessed as inhibition of viral replication; format: functional, organism-based; outline: as §2
[23] = tested on: Human immunodeficiency virus; test: Antiviral activity against Human immunodeficiency virus harboring reverse transcriptase L100l mutant assessed as inhibition of viral replication; format: functional, organism-based; outline: as §2
[24] = Plasma clearance in Beagle dog at 2 mg/kg, po and 1 mg/kg, iv; format: ADME, organism-based, Canis lupus familiaris; outline: as §1
[25] = Volume of distribution in Beagle dog at 2 mg/kg, po and 1 mg/kg, iv; format: ADME, organism-based, Canis lupus familiaris; conditions: in vivo; outline: as §1
[26] = tested on: Human immunodeficiency virus; test: Antiviral activity against Human immunodeficiency virus harboring reverse transcriptase K101E/G190A double mutant assessed as inhibition of viral replication; format: functional, organism-based; outline: as §2
Canis familiaris [27] = test: Dose normalised AUC in Beagle dog at 2 mg/kg, po by LC-MS analysis; format: ADME, organism-based, Canis lupus familiaris; parameters: dose 2 mg/kg, route oral; conditions: in vivo; outline: as §1
[28] = tested on: Human immunodeficiency virus; test: Antiviral activity against Human immunodeficiency virus harboring reverse transcriptase K101E/Y181C/G190A triple mutant assessed as inhibition of viral replication; format: functional, organism-based; outline: as §2
[29] = Half life in Sprague-Dawley rat at 10 mg/kg, po and 2 mg/kg, iv; format: ADME, organism-based; conditions: in vivo; outline: as §1
[30] = Bioavailability in Sprague-Dawley rat at 10 mg/kg, po and 2 mg/kg, iv; format: ADME, organism-based; conditions: in vivo; outline: as §1
[31] = tested on: Human immunodeficiency virus; test: Antiviral activity against Human immunodeficiency virus harboring reverse transcriptase K103N/Y181C/G190A triple mutant assessed as inhibition of viral replication; format: functional, organism-based; outline: as §2
[32] = Half life in Beagle dog at 0.125 mg/kg, iv; format: ADME, organism-based, Canis lupus familiaris; parameters: dose 0.125 mg/kg, route intravenous; conditions: in vivo; outline: as §1
[33] = Plasma clearance in Beagle dog at 0.125 mg/kg, iv; format: ADME, organism-based, Canis lupus familiaris; parameters: dose 0.125 mg/kg, route intravenous; outline: as §1
[34] = Volume of distribution in Beagle dog at 0.125 mg/kg, iv; format: ADME, organism-based, Canis lupus familiaris; parameters: dose 0.125 mg/kg, route intravenous; conditions: in vivo; outline: as §1
Canis familiaris [35] = test: Dose normalised AUC in Beagle dog at 10 mg/kg, po by LC-MS analysis; format: ADME, organism-based, Canis lupus familiaris; parameters: dose 10 mg/kg, route oral; conditions: in vivo; outline: as §1
[36] = Bioavailability in Beagle dog at 1 mg/kg, po and 0.25 mg/kg, iv; format: ADME, organism-based, Canis lupus familiaris; conditions: in vivo; outline: as §1
Canis familiaris [37] = test: Dose normalised AUC in Beagle dog at 1 mg/kg, po by LC-MS analysis; format: ADME, organism-based, Canis lupus familiaris; parameters: dose 1 mg/kg, route oral; conditions: in vivo; outline: as §1

Compound	Vd [1]	Ki [5]	Activity (MT4)	IC95 [6]	AUC/dose (Rattus norvegicus)	IC95 [10]	Ki [12]	Ki [13]	clearance [14]	IC95 [16]	IC95 [18]	solubility [19]	half-life [29]	bioavailability [30]	also measured
N#Cc1cc(Cl)cc(Oc2c(Cl)ccc3c2cnn3Cc2n[nH]c3ncccc23)c1 [MK-6186]	10.5 L/kg	0.6 nM	Non-toxic	11 nM	1.6 µM·h	15 nM	0.58 nM	0.34 nM	18 mL/min/kg	64 nM	58 nM	< 0.1 µg/mL	7.6 h	76%	inhibition [2]: Active; inhibition [3]: inactive; bioavailability [4]: 48%; inhibition [7]: Active; inhibition [8]: Active; inhibition [9]: Active; inhibition [11]: Active; half-life [15]: 12.8 h; inhibition [17]: Active; inhibition [20]: inactive; inhibition [21]: Active; inhibition [22]: Active; inhibition [23]: Active; clearance [24]: 6.1 mL/min/kg; Vd [25]: 6 L/kg; inhibition [26]: Active; AUC/dose (Canis familiaris [27]): 2.3 µM·h; inhibition [28]: Active; inhibition [31]: Active
N#Cc1cc(Cl)cc(Oc2c(Cl)ccc3c2nnn3Cc2n[nH]c3nc(N)ccc23)c1	4.4 L/kg	1.2 nM	Non-toxic	3 nM	0.02 µM·h	5.8 nM	0.94 nM	1.1 nM	11.9 mL/min/kg	36 nM	37 nM		4.7 h	< 1%	half-life [32]: 12.8 h; clearance [33]: 2.2 mL/min/kg; Vd [34]: 0.65 L/kg
N#Cc1cc(Cl)cc(Oc2cc(NCc3n[nH]c4ncccc34)c(N)cc2Cl)c1		3.3 nM	Non-toxic	24 nM		40 nM	3.8 nM	2.3 nM							
N#Cc1cc(Cl)cc(Oc2cc(OCc3n[nH]c4nc(N)ccc34)ccc2Cl)c1			Non-toxic	4.9 nM	2.3 µM·h	12 nM		0.2 nM		26 nM	27 nM				AUC/dose (Canis familiaris [35]): 3.1 µM·h; inhibition [2]: Active; inhibition [3]: inactive; inhibition [7]: Active; inhibition [8]: Active; inhibition [9]: Active; inhibition [11]: Active; inhibition [17]: Active; inhibition [20]: inactive; inhibition [21]: Active; inhibition [22]: Active; inhibition [23]: Active; inhibition [26]: Active; inhibition [28]: Active; inhibition [31]: Active
N#Cc1cc(Cl)cc(Oc2c(Cl)ccc3c2c(Cl)nn3Cc2n[nH]c3ncccc23)c1		42 nM	Non-toxic	> 500 nM		> 2000 nM	28 nM	46 nM		> 5000 nM	> 2000 nM				
N#Cc1cc(Cl)cc(Oc2c(Cl)ccc3c2ncn3Cc2n[nH]c3ncccc23)c1	3.3 L/kg	3.3 nM	Non-toxic	23 nM	0.56 µM·h	66 nM	5.3 nM	2 nM	25.6 mL/min/kg	390 nM	320 nM	10 µg/mL (≈ 23 µM)	2.4 h	36%	half-life [15]: 12.8 h; clearance [24]: 2.2 mL/min/kg; Vd [25]: 0.37 L/kg
N#Cc1cc(Cl)cc(Oc2cc(OCc3n[nH]c4ncccc34)ccc2Cl)c1		0.23 nM	Non-toxic	10 nM	0.1 µM·h	15 nM	0.22 nM	0.12 nM		52 nM	22 nM	< 0.1 µg/mL		7.5%	bioavailability [36]: 3%; AUC/dose (Canis familiaris [37]): 0.14 µM·h
